Square brackets hold non-standard residues; d marks the D form. Ends that are not written are not given here. pY = N[C@@H](Cc1ccc(OP(=O)(O)O)cc1)C(=O)O
How the values were obtained:
GRB2-SH2 domain = GRB2-SH2 domain (Homo sapiens, UniProt P62993); assay: MST binding of synthetic peptides to Atto488-labeled GRB2-SH2 domain; conditions: synthetic peptide
[1] = Sulforhodamine B assay of olaparib-induced cytotoxicity, control cells; assay type: cell-based; conditions: human, control (WT) HeLa cells
In short: (§1)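 HeLa cells kept in RPMI 1640 with 10% FBS at 10% CO2. Knockout made by CRISPR-Cas9 gRNA delivered by lentivirus, with puromycin or blasticidin selection; clones checked by Western blot and pooled. Stable reconstitution with wild-type or K109R Strep-tagged GRB2. Cytotoxicity of PARP inhibitor read by sulforhodamine B staining. IC50 taken from the concentration–response data.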

[2] = Sulforhodamine B assay of olaparib-induced cytotoxicity, GRB2-KO cells; assay type: cell-based, human; conditions: human, GRB2-KO HeLa cells
GRB2-KO HeLa cells [3] = assay: as above; assay type: cell-based, human; conditions: Sulforhodamine B assay, ratio of IC50 WT vs GRB2-KO
[4] = Sulforhodamine B assay of olaparib-induced cytotoxicity, KO + GRB2 cells; assay type: cell-based; conditions: human, GRB2-KO HeLa cells reconstituted with WT GRB2
In short: as §1

[5] = Sulforhodamine B assay of olaparib-induced cytotoxicity, KO + K109R cells; assay type: cell-based; conditions: human, GRB2-KO HeLa cells reconstituted with K109R mutant GRB2
In short: as §1

control (WT) HeLa cells = assay: Annexin V/PI staining assay, control cells; assay type: cell-based, human; conditions: FACS, 50 μM olaparib for 72 hours, triplicate
GRB2-KO HeLa cells [6] = assay: Annexin V/PI staining assay, GRB2-KO cells; assay type: cell-based, human; conditions: FACS, 50 μM olaparib for 72 hours, triplicate
In short: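 HeLa cells (GRB2-knockout and comparison lines) grown in RPMI 1640 with 10% FBS at 10% CO2. Cells treated 72 h with DMSO or 50 μM PARP inhibitor, then trypsinized, washed and resuspended in annexin-binding buffer. Labelled with annexin V–Alexa Fluor 647 plus PI for 15 min at room temperature in the dark. Annexin V- and PI-positive fractions scored by flow cytometry against the DMSO control. Triplicate.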

[7] = test system: GRB2-KO HeLa cells reconstituted with ^K109RGRB2; assay: Annexin V/PI staining assay, KO + K109R cells; assay type: cell-based, human; conditions: FACS, 50 μM olaparib for 72 hours, compared with GRB2-KO
[8] = test system: human MRE11 (residues 1 to 411); assay: MST binding of Atto488-labeled GRB2; conditions: bacterially expressed purified proteins

Sequence of GRB2-SH2 domain (P62993 60-152 limits assumed): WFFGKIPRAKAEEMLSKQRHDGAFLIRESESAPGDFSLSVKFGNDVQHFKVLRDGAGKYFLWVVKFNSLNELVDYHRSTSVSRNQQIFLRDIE

PWVN[pY]QDGNLN [WVNpYQDGNLN]
binding to GRB2-SH2 domain in words (GRB2-SH2 domain): limited impact

PSGGKKATQA(pS)QEY [pS139 H2AX]
binding to GRB2-SH2 domain in words (GRB2-SH2 domain): failed to produce a binding isotherm

O=C(c1cc(Cc2n[nH]c(=O)c3ccccc23)ccc1F)N1CCN(C(=O)C2CC2)CC1 [olaparib]
IC50 [1]: 124 ± 41 µM | IC50 [2]: 18 ± 2.9 µM | sensitivity of GRB2-KO cells relative to WT control cells (GRB2-KO HeLa cells [3]): seven | IC50 [4]: 164 ± 47 µM | IC50 [5]: 20 ± 3 µM | olaparib-induced apoptosis, share of cells (control (WT) HeLa cells): 20% | olaparib-induced apoptosis, share of cells (GRB2-KO HeLa cells [6]): 60% | olaparib-induced apoptosis, in words [7]: failed to rescue the phenotype

^K109RGRB2: GRB2 lysine-109-to-arginine mutant, MRE11 nonbinding, generated by site-directed mutagenesis
MRE11 binding in words [8]: no binding

PSGGKKATQASQE(pY) [pY142 H2AX]
binding to GRB2-SH2 domain in words (GRB2-SH2 domain): failed to produce a binding isotherm

Reference: paper PMC8336959 (Science Advances, 2021)
